Test results reported in ChEMBL document CHEMBL1145845, “Acetogenins as selective inhibitors of the human ovarian 1A9 tumor cell line” (2003).
Values after ≈ are worked out from the molar mass of the structure shown. Active and inactive are the calls of the source.

Assays:
1A9 = assay: Effective dose required for inhibitory activity against 1A9 human tumor cell line.; type: functional; details: read-out: ED50 (the source's name)
Summary of the method: (§1)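 Human tumor lines were grown in RPMI-1640 with 25 mM HEPES, 0.25% sodium bicarbonate, 10% FBS and 100 µg/mL kanamycin. KB-VIN is a vincristine-resistant KB subline, and PTX10 is a 1A9 subline with mutated β-tubulin. Trypsinized cells (1500–7500/well) got compound from DMSO stock for 3 days continuous. Cells were fixed with cold 50% TCA, stained with 0.4% SRB, and read at 562 nm. ED50 is the 50% growth-reduction concentration; not active means ≤5% inhibition at the top concentration.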

A549 = assay: Effective dose required for inhibitory activity against A549 human tumor cell line.; type: functional; details: read-out: ED50 (the source's name); summary of the method: as §1
CAKI-1 [1] = assay: Effective dose required for inhibitory activity against CAK1 human tumor cell line; type: functional; details: read-out: ED50 (the source's name); summary of the method: as §1
HOS [2] = assay: Effective dose required for inhibitory activity against HOS human tumor cell line.; type: functional; details: read-out: ED50 (the source's name); summary of the method: as §1
HCT-8 = assay: Effective dose required for inhibitory activity against HCT-8 human tumor cell line.; type: functional; details: read-out: ED50 (the source's name); summary of the method: as §1
KB [3] = assay: Effective dose required for inhibitory activity against KB human tumor cell line.; type: functional; details: read-out: ED50 (the source's name); summary of the method: as §1
KB [4] = assay: Effective dose required for inhibitory activity against KB-VIN human tumor cell line.; type: functional; details: read-out: ED50 (the source's name); summary of the method: as §1
MCF7 = assay: Effective dose required for inhibitory activity against MCF-7 human tumor cell line.; type: functional; details: read-out: ED50 (the source's name); summary of the method: as §1
PC-3 = assay: Effective dose required for inhibitory activity against PC-3 human tumor cell line.; type: functional; details: read-out: ED50 (the source's name); summary of the method: as §1
1A9/ptx-10 [5] = assay: Percent inhibition against PTX10 human tumor cell line at >10 ug/mL; type: functional
SK-MEL-2 [6] = assay: Effective dose required for inhibitory activity against SK-MEL-2 human tumor cell line.; type: functional; details: read-out: ED50 (the source's name); summary of the method: as §1
1A9/ptx-10 [7] = assay: Effective dose required for inhibitory activity against PTX10 human tumor cell line; type: functional; details: read-out: ED50 (the source's name); summary of the method: as §1
SK-MEL-2 [8] = assay: Effective dose required for inhibitory activity against SK-MEL-2 human tumor cell line; Not active; type: functional, cell-based; summary of the method: as §1
CAKI-1 [9] = assay: Effective dose required for inhibitory activity against CAK1 human tumor cell line; Not active; type: functional, cell-based; summary of the method: as §1
HOS [10] = assay: Effective dose required for inhibitory activity against HOS human tumor cell line; Not active; type: functional, cell-based; summary of the method: as §1

Row | Structure (SMILES) | EC50 (1A9) | EC50 (A549) | EC50 (CAKI-1 [1]) | EC50 (HOS [2]) | EC50 (HCT-8) | EC50 (KB [3]) | EC50 (KB [4]) | EC50 (MCF7) | EC50 (PC-3) | Inhibition (1A9/ptx-10 [5]) | EC50 (SK-MEL-2 [6]) | EC50 (1A9/ptx-10 [7]) | NA (SK-MEL-2 [8]) | NA (CAKI-1 [9]) | NA (HOS [10])
1 | CCCCCCCCC[C@H](O)[C@@H]1CC[C@@H]([C@@H]2CC[C@@H](CCCCCCCCCC[C@H](O)CC3=C[C@H](C)OC3=O)O2)O1 | 1930 ng/mL (≈ 3.33 µM) | 17.2 µg/mL (≈ 29.7 µM) | 17.8 µg/mL (≈ 30.7 µM) | 16 µg/mL (≈ 27.6 µM) | 13.8 µg/mL (≈ 23.8 µM) | 13.5 µg/mL (≈ 23.3 µM) | > 20 µg/mL | 7.6 µg/mL (≈ 13.1 µM) | 14.5 µg/mL (≈ 25 µM) | 30% | 15.3 µg/mL (≈ 26.4 µM) | – | – | – | –
2 | CCCCCCCCCCCC[C@@H](O)[C@H]1CC[C@H]([C@H](O)CCCCC(=O)CCCCC[C@@H](O)CC2=C[C@H](C)OC2=O)O1 [ANNONACINONE] | 740 ng/mL (≈ 1.24 µM) | > 20 µg/mL | > 20 µg/mL | > 20 µg/mL | > 20 µg/mL | 18.3 µg/mL (≈ 30.8 µM) | > 20 µg/mL | 11.5 µg/mL (≈ 19.3 µM) | > 20 µg/mL | 36% | > 20 µg/mL | – | – | – | –
3 | CCCCCCCCCC[C@H](O)[C@H]1CC[C@H]([C@H]2CC[C@H]([C@H](O)CCCCCCCC[C@@H](O)CC3=C[C@H](C)OC3=O)O2)O1 [MOLVIZARIN] | 0.005 ng/mL (≈ 8.41e-06 µM) | 12.9 µg/mL (≈ 21.7 µM) | 16.4 µg/mL (≈ 27.6 µM) | 9.9 µg/mL (≈ 16.6 µM) | 14.9 µg/mL (≈ 25 µM) | 10 µg/mL (≈ 16.8 µM) | 13.9 µg/mL (≈ 23.4 µM) | 7.7 µg/mL (≈ 12.9 µM) | 12.9 µg/mL (≈ 21.7 µM) | – | 16.4 µg/mL (≈ 27.6 µM) | 8.7 µg/mL (≈ 14.6 µM) | – | – | –
4 | CCCCCCCCCCCCC(O)C(O)CCC(O)[C@H]1CC[C@H](CCCCCCC[C@@H](O)CC2=C[C@H](C)OC2=O)O1 (stereo partly specified) | 70 ng/mL (≈ 0.117 µM) | > 20 µg/mL | > 20 µg/mL | > 20 µg/mL | > 20 µg/mL | > 20 µg/mL | > 20 µg/mL | 11.5 µg/mL (≈ 19.3 µM) | > 20 µg/mL | 37% | > 20 µg/mL | – | – | – | –
5 | CCCCCC[C@@H](O)CCC[C@H](O)[C@@H]1CC[C@@H]([C@H](O)CC[C@@H](O)[C@@H]2CC[C@@H](CCCCCCCCCC3=C[C@@H](C)OC3=O)O2)O1 [Squamostatin-A] | 8.7 ng/mL (≈ 0.0136 µM) | > 20 µg/mL | > 20 µg/mL | > 20 µg/mL | > 20 µg/mL | > 20 µg/mL | > 20 µg/mL | 8 µg/mL (≈ 12.5 µM) | > 20 µg/mL | 40% | – | – | inactive | – | –
6 | CCCCCC[C@H](O)CCC[C@H](O)[C@H]1CC[C@H]([C@H]2CC[C@H]([C@H](O)CCCCCCCCCCCCC3=C[C@H](C)OC3=O)O2)O1 [SQUAMOCIN] | 0.32 ng/mL (≈ 0.000514 µM) | 9.3 µg/mL (≈ 14.9 µM) | 13.5 µg/mL (≈ 21.7 µM) | 8.5 µg/mL (≈ 13.6 µM) | 9.8 µg/mL (≈ 15.7 µM) | 8.1 µg/mL (≈ 13 µM) | 12 µg/mL (≈ 19.3 µM) | 6 µg/mL (≈ 9.63 µM) | 11.1 µg/mL (≈ 17.8 µM) | – | 16.5 µg/mL (≈ 26.5 µM) | 7 µg/mL (≈ 11.2 µM) | – | – | –
7 | CCCCCCCCCCCC[C@@H](O)[C@H]1CC[C@H]([C@H](O)CCCCC(=O)CCCCCCCC2=C[C@H](C)OC2=O)O1 | 760 ng/mL (≈ 1.31 µM) | > 20 µg/mL | – | – | > 20 µg/mL | > 20 µg/mL | > 20 µg/mL | 9.5 µg/mL (≈ 16.4 µM) | > 20 µg/mL | 31% | > 20 µg/mL | – | – | inactive | inactive
8 | CCCCCCCC(O)C(O)CCCC[C@@H](O)[C@H]1CC[C@H](CCCCCCCCCCCCC2=C[C@H](C)OC2=O)O1 (stereo partly specified) | 770 ng/mL (≈ 1.33 µM) | > 20 µg/mL | > 20 µg/mL | > 20 µg/mL | > 20 µg/mL | 15.1 µg/mL (≈ 26 µM) | > 20 µg/mL | 10.5 µg/mL (≈ 18.1 µM) | 17.5 µg/mL (≈ 30.1 µM) | 37% | 17.5 µg/mL (≈ 30.1 µM) | – | – | – | –
9 | CCCCCCCCCCCC[C@@H](O)[C@H]1CC[C@@H]([C@@H](O)CCCCC(=O)CCCCCCCC2=C[C@H](C)OC2=O)O1 [COROSSOLONE] | 820 ng/mL (≈ 1.42 µM) | 19 µg/mL (≈ 32.8 µM) | > 20 µg/mL | > 20 µg/mL | > 20 µg/mL | 18 µg/mL (≈ 31.1 µM) | > 20 µg/mL | 7.9 µg/mL (≈ 13.6 µM) | 13.5 µg/mL (≈ 23.3 µM) | 37% | 18.8 µg/mL (≈ 32.5 µM) | – | – | – | –
10 | CCCCC(O)C(O)C/C=C\CC[C@H](O)[C@@H]1CC[C@@H](CCCCCCCCCCCC[C@H](O)CC2=C[C@H](C)OC2=O)O1 (stereo partly specified) | 870 ng/mL (≈ 1.46 µM) | > 20 µg/mL | > 20 µg/mL | – | > 20 µg/mL | > 20 µg/mL | > 20 µg/mL | 14.3 µg/mL (≈ 24 µM) | > 20 µg/mL | 25% | > 20 µg/mL | – | – | – | inactive
11 | CCCCCCCCCCCCCCCCCC1OC1C1OC1CCCCCCCCC1=C[C@H](C)OC1=O (stereo partly specified) | 8800 ng/mL (≈ 16.5 µM) | > 20 µg/mL | – | > 20 µg/mL | > 20 µg/mL | > 20 µg/mL | > 20 µg/mL | > 20 µg/mL | > 20 µg/mL | 15% | > 20 µg/mL | – | – | inactive | –
